# Source: PubChem BioAssay
# The source made the active and inactive calls.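 How the source made its calls, unless noted: active means inhibition at or above 50% at 10 µM; inactive means inhibition below 50%.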
# Key:
# [1] = inhibitors of TNFa-induced NFkB p65 translocation, primary screen, imaging, HUVEC, MLSMR starter and 10KST1 sets (AID 438;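 active means inhibition above 20% together with a positive visual image hit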;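 further: compound added about 3h40 before a 20 min TNFalpha stimulation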;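 on inhibition: signal is the nuclear over cytoplasmic p65 intensity ratio per well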); settings: HUVEC TNFa-induced p65 nuclear translocation; cell count: measured here: nuclei count (cytotoxicity indicator), at 2.08 µM; inhibition: at 2 µM, stronger effect = higher value, 0% TNFa-plus-vehicle, 100% no-TNFa wells
# [2] = inhibitors of mutant huntingtin aggregation, primary screen, imaging, exon1htt(103Q)mCFP cells, high-content imaging (AID 483;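 active means visual image review flags a hit and inhibition of aggregation exceeds 20%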;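 further: compound exposure lasted 3 days before fixation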;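 on nuclei count: percent of the per-plate median nuclei count of sample wells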); settings: exon1htt(103Q)mCFP cell line, aggregate imaging, at 2 µM; inhibition of aggregation: stronger effect = higher value; nuclei count: measured here: cell count, toxicity
# [3] = inhibitors of E-selectin induction by TNFa, primary screen, imaging, HUVEC, immunofluorescence, MLSMR starter and 10KST1 sets (AID 487;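 active means visually confirmed hit in the image check and inhibition above 20%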;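 on inhibition: signal is fraction of cell area covered by stained E-selectin grains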;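 on nuclei count: 100% = median nuclei count of all wells on the same plate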); settings: HUVEC TNFalpha-induced E-selectin immunofluorescence imaging, at 2 µM; inhibition: stronger effect = higher value; nuclei count: measured here: cell number, toxicity
# [4] = target: Voltage-gated potassium channel subunit beta-2 (Rattus norvegicus) (UniProt P62483); experiment: KvBeta enzyme negative modulators, primary screen, biochemical, NADPH fluorescence (AID 622;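 active means fluorescence slope higher than the sample average by over 3 SD, cut at about -0.22 in these data, passing the limit was not always enough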;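 further: slope of raw intensity against log time taken from 70 to 1610 s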); settings: recombinant KvBeta, 4-cyanobenzaldehyde reduction, at 10 µM, stronger effect = higher value
# [5] = target: Voltage-gated potassium channel subunit beta-2 (Rattus norvegicus) (UniProt P62483); experiment: KvBeta positive modulators, primary screen, biochemical, NADPH fluorescence (AID 623;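 active means NADPH fluorescence slope more negative than the mean of all samples by about 3 SD, 99.7% confidence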;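 further: fluorescence intensity change per second fitted from 20 to 320 s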); settings: Recombinant KvBeta, NADPH fluorescence decrease slope, 10 min; at 10 µM; stronger effect = lower value
# [6] = target: Muscarinic acetylcholine receptor M4 (Homo sapiens) (UniProt P08173); experiment: compounds altering M4/GIRK thallium flux, either direction, primary screen, M4 allosteric agonist project, cell-based, HEK293 M4/GIRK, BTC-AM (AID 625;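 active means fluorescence slope after compound addition differing from the mean of all tested samples at 99.7% confidence, mostly higher but some lower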;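 further: thallium influx through GIRK channels coupled to M4 in HEK293 cells with BTC-AM dye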); settings: at 10 µM, actives lie on both sides
# In short: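 assay system = HEK293 cells with M4 receptor and GIRK channels | medium = pH 7.3 thallium assay buffer | doses = 10 µM final, single point | timing = cells overnight at 37 °C, BTC-AM loading 1 h, reads 2 min total | signal = BTC-AM fluorescence, 1 Hz kinetic reads | read-out = post-addition slope, 15–24 s, of baseline-normalized fluorescence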
# [7] = inhibitors of Sendai virus-induced IRF3 signaling, primary screen, TLR/RLR signaling modifier project, cell-based, Sendai virus stimulus, luciferase, 10K MLSCN set (AID 602276); settings: HEK293 RL24 IRF3 luciferase reporter, at 10 µM, stronger effect = higher value;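 further: firefly luciferase from ISG56 promoter only with Renilla not read in this screen; 0% = Sendai virus plus DMSO and 100% = medium plus DMSO without virus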
# [8] = inhibitors of poly I:C-induced TLR3 signaling, primary screen, cell-based, poly I:C stimulus, luciferase, 10K MLSCN set (AID 602277;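 active means inhibition of the reporter signal at or above 50%; inactive means inhibition below 50%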); settings: HEK293-TLR3 RL24 IRF3 luciferase reporter, at 10 µM, stronger effect = higher value
# Chain of Voltage-gated potassium channel subunit beta-2 (Rattus norvegicus) (P62483 whole entry, looked up): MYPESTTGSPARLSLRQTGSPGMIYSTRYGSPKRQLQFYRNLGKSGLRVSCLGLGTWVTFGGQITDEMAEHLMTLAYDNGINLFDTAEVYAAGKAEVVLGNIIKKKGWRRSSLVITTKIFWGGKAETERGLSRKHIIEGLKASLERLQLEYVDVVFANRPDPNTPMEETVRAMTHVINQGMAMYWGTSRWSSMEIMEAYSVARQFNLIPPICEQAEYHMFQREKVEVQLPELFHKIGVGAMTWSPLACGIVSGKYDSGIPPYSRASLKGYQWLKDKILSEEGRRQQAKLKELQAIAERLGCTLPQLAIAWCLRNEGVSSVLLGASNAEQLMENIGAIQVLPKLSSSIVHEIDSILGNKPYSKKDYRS
# Chain of Muscarinic acetylcholine receptor M4 (Homo sapiens) (P08173 whole entry, looked up): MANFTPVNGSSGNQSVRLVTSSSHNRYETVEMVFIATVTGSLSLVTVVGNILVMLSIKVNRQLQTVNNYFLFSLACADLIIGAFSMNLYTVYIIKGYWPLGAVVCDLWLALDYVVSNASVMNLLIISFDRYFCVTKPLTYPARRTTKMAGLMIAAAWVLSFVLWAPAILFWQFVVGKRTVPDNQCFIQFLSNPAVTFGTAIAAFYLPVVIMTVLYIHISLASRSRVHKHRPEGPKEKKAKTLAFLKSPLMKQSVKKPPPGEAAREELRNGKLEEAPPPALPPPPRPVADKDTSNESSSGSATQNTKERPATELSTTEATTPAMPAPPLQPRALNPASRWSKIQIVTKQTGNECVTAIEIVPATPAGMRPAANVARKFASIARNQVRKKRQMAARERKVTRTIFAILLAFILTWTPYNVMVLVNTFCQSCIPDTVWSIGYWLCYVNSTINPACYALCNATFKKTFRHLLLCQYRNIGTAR
SMILES,cell count [1],inhibition [1],inhibition of aggregation [2],nuclei count [2] [%],inhibition [3],nuclei count [3] [%],fluorescence slope [4],NADPH fluorescence slope [5],fluorescence slope [6],inhibition [7],inhibition [8]
O=C(c1cccc(Cl)c1)N1CCN(Cc2ccncc2)CC1,702,3.1% (inactive),1.7% (inactive),106,-87.8% (inactive),109,-0.537 (inactive),0.000145 (inactive),0.00543 (inactive),3.71% (inactive),7.08% (inactive)
CSc1nnc(-c2nnc(SC)n2-c2ccccc2)n1-c1ccccc1,879,-9.3% (inactive),-8% (inactive),109,-143% (inactive),123,-0.532 (inactive),-2.1e-05 (inactive),0.00464 (inactive),9.27% (inactive),27.2% (inactive)
Cc1ccc(-n2nc(C(=O)N3CCN(C)CC3)c3c4ccccc4n(C)c3c2=O)cc1,264,5.9% (inactive),-10.3% (inactive),90.9,-38.3% (inactive),119,-0.523 (inactive),-2e-05 (inactive),0.00583 (inactive),19.7% (inactive),35.7% (inactive)
O=C(NC(C(=O)c1ccccc1)n1ccc(=O)[nH]c1=O)c1ccccc1 (configuration not stated),596,-5.6% (inactive),-13% (inactive),104,-6.1% (inactive),104,-0.449 (inactive),-9.3e-05 (inactive),0.00666 (inactive),6.2% (inactive),12% (inactive)
Cc1cc(=O)oc2cc(Oc3ncccn3)ccc12,476,2.4% (inactive),9% (inactive),93.1,-29.9% (inactive),111,-0.427 (inactive),-1.6e-05 (inactive),0.00578 (inactive),-6.46% (inactive),-5.6% (inactive)
CCCC(=O)Nc1ccc(NC(=O)C2CC2)cn1,471,-17.9% (inactive),-28.9% (inactive),99.8,-79.6% (inactive),112,-0.527 (inactive),1.9e-05 (inactive),0.00449 (inactive),14.1% (inactive),-13.6% (inactive)
Cc1noc(C)c1CSc1nnc(-c2ccncc2)n1-c1cccc(Cl)c1C,344,-2.1% (inactive),-9% (inactive),107,51.9% (inactive),74.2,-0.482 (inactive),5.5e-05 (inactive),0.00492 (inactive),10.2% (inactive),34.9% (inactive)
